T cruzi inh: T. cruzi replication inhibition | T. cruzi beta-gal in NIH3T3, luminescence, 90 h | inhibition, % (test concentration not listed) | 300,000 tested, 1.4% active;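 active = mean inhibition across valid replicates above about 55%, limit read from the data; inconclusive = mean below that limit but half or more replicates reach it; inactive = mean below it, under half of replicates reach it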;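 also: signal also drops with host cell toxicity which is not excluded here; 0% = plate median of DMSO wells and 100% = zero luminescence signal; higher percent means less beta-gal luminescence so fewer parasites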
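Test system: β-gal T. cruzi (Tulahuen C4) inside NIH/3T3 cells / Quantity: 5,000 cells/well / Measured by: luminescence from GalScreen with 0.05% NP40, read after 60 min / Medium: DMEM plus 2% FBS / Measure: parasite load inhibition, % / Reagent: Tulahuen C4 trypomastigotes, 5000/well / Schedule: co-culture of at least 90 h after 3 h attachment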
Beta cell apopt: beta cell apoptosis inhibition. INS-1E cytokine-induced death, ATP luminescence, 48 h; percent of positive-control rescue, neutral wells zero. protection from apoptosis, % (no concentration beside the values). 300,000 tested, 0.8% active. AID 435005;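 active = Every replicate reaches about 75%, or at least half do and their mean reaches it too, limit read from the data; inconclusive = At least half of replicates reach the limit but their mean does not; inactive = Under half of replicates reach the limit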;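 also: 0% = cytokine-treated negative control wells and 100% = positive control rescue; higher means more ATP so stronger rescue from cytokine killing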
Mdm2-MdmX inh: disrupts the human Mdm2-MdmX interaction. SaOS-2 split-luciferase Mdm2/MdmX complementation, luminescence. O15151+Q00987. AID 485346. inhibition, % at 8 µM. 330,000 tested, 3% active;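 active = inhibition of at least 50% at 8 µM in the primary screen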
Calb FLC: affects C. albicans growth with fluconazole. growth inhibition, % (test concentration not listed). 300,000 tested, 0.57% active. C. albicans CaCi-2 + fluconazole, Alamar Blue growth, 48 h;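 active = growth inhibition above about 58% in most replicates, limit read from the data, passing the limit was not always enough; inconclusive = exactly half the replicates above a set limit; inactive = most replicates below a set limit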;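 also: all wells also contain fluconazole at 8 µg/ml as a sub-toxic cotreatment; 0% = median of DMSO wells and 100% = median of geldanamycin control wells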
CSC inhib: blocks cancer stem cells; cancer stem cell-like cells viability, luminescence; inhibition, % at 7.5 µM; 300,000 tested, 1.1% active; AID 2717; in the data active = inhibition above about 75%; inconclusive = no clear call, values can overlap the other calls; tested in HMLE shEcad cells
SKKanGAS inh: SKKanGAS growth inhibition; 300,000 tested, 1.3% active; AID 1662; S. pyogenes SKKanGAS, kanamycin growth, BacTiter-Glo, 6 h; inhibition, % at 7.5 µM;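 active = mean replicate score, as percent of positive control median, at least 50; inconclusive = mean below 50 but one replicate at or above 50; inactive = mean and every replicate below 50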;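 also: strain carries kanamycin resistance gene driven by streptokinase promoter and grows in 40 µg/ml kanamycin; loss of luminescence reflects streptokinase promoter inhibition or plain growth inhibition; 0% = median of DMSO wells and 100% = positive control at its reference dose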
Mdm2-MdmX conf: confirmation of human Mdm2/MdmX interaction inhibitors. Mdm2-MdmX binding, luminescent assay. shares compounds with Mdm2-MdmX inh. inhibition, % at 8 µM. 10,000 tested, 55% active; in the data active = inhibition above about 40%
FLuc counter: inhibits full-length luciferase, flagging false Mdm2/MdmX hits; 6,200 tested, 77% active; SaOS-2 full-length luciferase counterscreen, luminescence; AID 504607; inhibition, % at 8 µM; shares compounds with Mdm2-MdmX inh;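 active = mean inhibition at 8 µM reaching about 37%, which flags the compound as non-specific, limit read from the data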;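 also: p53-null SaOS-2 cells with luciferase driven by a doxycycline-inducible promoter; compound on cells about two nights before reading with doxycycline added after day one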
The depositor's hits bear a star; ? = inconclusive; . = no result shown. Only some compounds are listed: those with a hit (about 5.7% of all), similar ones and a draw of the others.

SMILES	T cruzi inh	Beta cell apopt	Mdm2-MdmX inh	Calb FLC	CSC inhib	SKKanGAS inh	Mdm2-MdmX conf	others
Cn1c(=O)c2c(SCC(=O)N3CCCc4ccccc43)nc(CC(C)(C)C)nc2n(C)c1=O	16	4	69*	0	0	39	26
COc1ccc(N=Nc2ccc(O)c3ncccc23)cc1	46	104*	77*	3	151*	70*	84*	FLuc counter=32
CCOc1ccc(C(=O)O/N=C(\N)c2ccccn2)cc1OCC	2	-5	48	.	-11	-7	.
C=CCC[C@H](Cc1ccc(F)cc1)C(=O)OC[C@@H](Cc1c[nH]c2ccccc12)NC(=O)[C@H](CC=C)CC(=O)NCCO	.	-6	6	.	6	.	.
COc1cnc(-c2ccccn2)nc1N(C)c1ccccc1	66*	92*	80*	?	98*	72*	77*	FLuc counter=56*
COc1cc([N+](=O)[O-])cc(/C=N/NC(=O)Cn2nccc2C)c1O	1	-5	37	-1	28	3	.
CC(=O)Nc1ccc(S(=O)(=O)N2CCCC(C(=O)N3CCN(c4ccccc4)CC3)C2)cc1 (configuration not stated)	3	-1	-3	.	0	-4	.
Fc1ccccc1NC(=S)NCCc1cccc(Cl)c1	.	1	-12	-25	10	.	.
Cc1nn(-c2ccccc2)c(Cl)c1C(=O)OCC(=O)NCCc1ccc(S(N)(=O)=O)cc1	.	.	8	.	.	.	.
CCOC(=O)C1=C(C)Nc2nc3ccccc3n2C1c1ccccc1 (configuration not stated)	14	-3	54*	2	23	9	8
Cc1cccc(Nc2nc(C)cc(C)n2)c1	-5	-8	-13	4	7	1	.
Cc1cccc2nc(-c3ccco3)oc(=O)c12	-1	5	-1	-11	-6	1	.
COc1ccccc1NC(=O)c1c(Nc2ccccc2C)sc(C(=O)Nc2cccc(Cl)c2)c1N	13	.	75*	-2	74	26	27
O=C(Cc1ccccc1[N+](=O)[O-])NCc1ccc(Cl)cc1	-4	0	-62	2	-8	-2	.
CCOc1ccc(C2Nc3ccc4ccccc4c3-c3c2c(=O)oc2ccccc32)cc1 (configuration not stated)	66*	48	68*	-3	28	17	7
Cc1nnc(-c2ccccc2)c(=O)n1/N=C/c1c(O)ccc2ccccc12	65*	88*	54*	-1	12	70*	57*	FLuc counter=31
Cc1ccccc1/C(N)=N/OC(=O)c1ccc(F)cc1	12	.	65*	15	-12	10	-3
CC(C)CC(NS(=O)(=O)c1ccccc1)C(=O)O (configuration not stated)	-5	-4	20	-8	-9	-11	.
CN(CC(=O)Nc1ccccc1Cl)C(=O)COC(=O)c1ccc([N+](=O)[O-])s1	.	11	11	.	6	.	.
COc1ccc(C2CC(c3ccc4ccccc4c3)=NN2C(=O)CNC2CCCCC2)cc1 (configuration not stated)	80*	20	62*	30	-6	9	28
C/C(=N\NC(=O)c1ccc(Cl)cc1)c1ccccn1	61*	105*	96*	16	98*	87*	27
CC(C)c1nc(SCC(=O)Nc2ccc(N3CCOCC3)cc2)c2ccccc2n1	7	-6	53*	5	.	0	13
Cc1c(-c2ccccc2)oc2c(C(=O)N3CCN(c4ccc([N+](=O)[O-])cc4)CC3)cccc2c1=O	17	0	67*	6	.	16	77*	FLuc counter=51*
C#CCOCCOCCOCCNc1nc(N2CCN(C(=O)CCCCCCCCCCNC(=O)[C@@H](CCC(=O)O)n3cc(CCCCCN)nn3)CC2)nc(N2CCN(C(=O)CCCCCCCCCCNC(=O)[C@H](CCCCN)n3cc(C[C@@H](C)CC)nn3)CC2)n1	.	7	12	.	3	.	.
O=C(Nc1cccc(Cl)c1Cl)C1CCN(C(=O)c2cccs2)CC1	-7	4	13	6	-6	-3	.
SMILES	T cruzi inh	Beta cell apopt	Mdm2-MdmX inh	Calb FLC	CSC inhib	SKKanGAS inh	Mdm2-MdmX conf	others
COc1cc(Cl)ccc1OCc1cc(C(=O)NCc2cc(C(C)C)no2)no1	-3	4	-45	-6	-9	-5	.
CCOC(=O)c1sc2nc(SC)nc(-c3ccc(Cl)cc3)c2c1N	3	16	60*	0	-9	-2	13
COc1ccc(NC(=O)NC2CCCc3ccccc32)cc1OC (configuration not stated)	2	5	10	2	1	3	.
COc1ccc(C2c3c(ncn(CCCO)c3=N)Oc3ccc4ccccc4c32)cc1 (configuration not stated)	9	5	81*	3	18	8	70*	FLuc counter=57*
CCOc1ccc(NC(=O)CCCOc2cc(=O)n(C)c3ccccc23)cc1	25	-3	52*	22	-9	-4	20
Cc1cc(S(=O)(=O)Nc2ccc(C(=O)NCC(C)(C)N3CCOCC3)cc2)ccc1F	-6	-4	0	-15	.	-1	.
NC(=O)C1CCN(C(=O)CC2(CC(=O)O)CCCC2)CC1	-7	2	11	3	-15	10	.
CCOC(=O)c1nc2sc(C)c(C)c2c(=O)[nH]1	-7	4	10	-4	-4	9	.
Cc1ccc(/C=N/NC(=O)c2nnn(-c3nonc3N)c2C(C)C)s1	-10	-6	11	-24	-6	0	.
C=CCn1cnc2c(c1=O)c1nc3ccccc3nc1n2/N=C/c1cccc(OC)c1OC	.	2	59*	.	33	.	31
CCCCCN1C=CC(=C2C(=O)c3ccccc3C2=O)C=C1	16	39	78*	17	55	36	83*	FLuc counter=21
CCN1CCN(c2cc(C(C)C)nc3c(-c4ccccc4)c(C)nn23)CC1	6	3	55*	-3	-4	3	28
O=c1c2ccccc2nc(/C=C/c2c[nH]c3ccccc23)n1-c1ccc([N+](=O)[O-])cc1	40	4	14	10	0	36	.
COc1ccc(NS(=O)(=O)c2ccc(N3CCOCC3)c(NC(=O)c3ccc(F)cc3)c2)cc1	-33	8	2	13	23	-9	.
CC1CCN(CCc2nc3cc(NC(=O)COc4ccccc4)ccc3n2C)CC1	3	-4	-4	6	1	0	.
